Laboratory results published in ChEMBL document CHEMBL4680371, “Design and Structure-Activity Relationship of a Potent Furin Inhibitor Derived from Influenza Hemagglutinin” (ACS Med Chem Lett, 2021).
Where a SMILES comes first, the peptide text is derived from it.

Biological target: Furin (Homo sapiens, UniProt P09958)
Experiment: Inhibition of recombinant soluble human furin using pyroGlu-Arg-Thr-Lys-Arg-methyl-coumaryl-7-amide as substrate measured after 1 hr
Outline: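 Soluble human recombinant furin was tested in a competitive kinetic assay. Ki is reported as the mean ± SD of at least two independent experiments.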

Furin, sequence (P09958 whole entry): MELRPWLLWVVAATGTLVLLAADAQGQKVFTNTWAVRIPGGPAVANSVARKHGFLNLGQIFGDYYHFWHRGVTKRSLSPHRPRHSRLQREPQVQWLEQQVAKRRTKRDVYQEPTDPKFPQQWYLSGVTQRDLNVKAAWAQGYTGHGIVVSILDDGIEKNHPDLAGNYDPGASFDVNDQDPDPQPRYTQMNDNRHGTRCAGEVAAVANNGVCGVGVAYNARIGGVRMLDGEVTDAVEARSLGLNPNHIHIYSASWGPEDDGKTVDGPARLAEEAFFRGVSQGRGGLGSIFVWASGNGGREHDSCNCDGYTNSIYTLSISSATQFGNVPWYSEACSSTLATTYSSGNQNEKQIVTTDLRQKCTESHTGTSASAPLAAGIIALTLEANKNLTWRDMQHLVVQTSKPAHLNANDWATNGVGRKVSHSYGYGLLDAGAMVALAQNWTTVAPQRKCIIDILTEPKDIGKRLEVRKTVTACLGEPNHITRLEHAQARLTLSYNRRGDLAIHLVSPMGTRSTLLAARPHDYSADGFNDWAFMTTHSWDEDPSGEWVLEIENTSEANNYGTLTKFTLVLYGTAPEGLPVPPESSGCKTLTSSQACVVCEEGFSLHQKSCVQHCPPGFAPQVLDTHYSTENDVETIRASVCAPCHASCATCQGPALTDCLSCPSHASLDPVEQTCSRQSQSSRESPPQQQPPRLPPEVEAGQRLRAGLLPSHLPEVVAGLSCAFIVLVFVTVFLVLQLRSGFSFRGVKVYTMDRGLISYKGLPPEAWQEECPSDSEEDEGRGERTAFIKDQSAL

SMILES	Ki
CC(=O)N[C@@H](CCCNC(=N)N)C(=O)N[C@@H](Cc1c[nH]c2ccccc12)C(=O)N[C@@H](CCCNC(=N)N)C(=O)N[C@@H](CCCNC(=N)N)C(=O)N[C@@H](CCCNC(=N)N)C(=O)N[C@@H](CCCCN)C(=O)N[C@@H](CCCCN)C(=O)N[C@@H](CCCNC(=N)N)C(=O)N[C@H](C(N)=O)[C@@H](C)O	29 nM
CC(=O)N[C@@H](CCCNC(=N)N)C(=O)N1CCC[C@H]1C(=O)N[C@@H](CCCNC(=N)N)C(=O)N[C@@H](CCCNC(=N)N)C(=O)N[C@@H](CCCNC(=N)N)C(=O)N[C@@H](CCCCN)C(=O)N[C@@H](CCCCN)C(=O)N[C@@H](CCCNC(=N)N)C(=O)N[C@H](C(N)=O)[C@@H](C)O	17 nM
CC[C@H](C)[C@H](NC(=O)[C@H](C)NC(=O)[C@H](CCCNC(=N)N)NC(C)=O)C(=O)N[C@@H](CCCNC(=N)N)C(=O)N[C@@H](CCCNC(=N)N)C(=O)N[C@@H](CCCCN)C(=O)N[C@@H](CCCCN)C(=O)N[C@@H](CCCNC(=N)N)C(=O)N[C@H](C(N)=O)[C@@H](C)O	26 nM
CC(=O)N[C@@H](C)C(=O)N[C@@H](C)C(=O)N[C@@H](CCCNC(=N)N)C(=O)N[C@@H](CCCNC(=N)N)C(=O)N[C@@H](CCCNC(=N)N)C(=O)N[C@@H](CCCCN)C(=O)N[C@@H](CCCCN)C(=O)N[C@@H](CCCNC(=N)N)C(=O)N[C@H](C(N)=O)[C@@H](C)O	11 nM
CC[C@H](C)[C@H](NC(=O)[C@H](CCCNC(=N)N)NC(=O)[C@H](C)NC(=O)CNC(C)=O)C(=O)N[C@@H](CCCNC(=N)N)C(=O)N[C@@H](CCCCN)C(=O)N[C@@H](CCCCN)C(=O)N[C@@H](CCCNC(=N)N)C(=O)N[C@H](C(N)=O)[C@@H](C)O (Ac-GARIRKKRT-NH2)	9 nM
CC(=O)N[C@H](C(=O)N[C@@H](C)C(=O)N[C@@H](CCCNC(=N)N)C(=O)N[C@@H](CCCNC(=N)N)C(=O)N[C@@H](CCCNC(=N)N)C(=O)N[C@@H](CCCCN)C(=O)N[C@@H](CCCCN)C(=O)N[C@@H](CCCNC(=N)N)C(=O)N[C@H](C(N)=O)[C@@H](C)O)[C@@H](C)O	10 nM
CSCC[C@H](NC(=O)[C@H](CCCNC(=N)N)NC(C)=O)C(=O)N[C@@H](CCCNC(=N)N)C(=O)N[C@@H](CCCNC(=N)N)C(=O)N[C@@H](CCCNC(=N)N)C(=O)N[C@@H](CCCCN)C(=O)N[C@@H](CCCCN)C(=O)N[C@@H](CCCNC(=N)N)C(=O)N[C@H](C(N)=O)[C@@H](C)O	38 nM
CC(=O)N[C@@H](CC(N)=O)C(=O)N[C@@H](C)C(=O)N[C@@H](CCCNC(=N)N)C(=O)N[C@@H](CCCNC(=N)N)C(=O)N[C@@H](CCCNC(=N)N)C(=O)N[C@@H](CCCCN)C(=O)N[C@@H](CCCCN)C(=O)N[C@@H](CCCNC(=N)N)C(=O)N[C@H](C(N)=O)[C@@H](C)O	12 nM
CC[C@H](C)[C@H](NC(C)=O)C(=O)N[C@@H](C)C(=O)N[C@@H](CCCNC(=N)N)C(=O)N[C@@H](CCCNC(=N)N)C(=O)N[C@@H](CCCNC(=N)N)C(=O)N[C@@H](CCCCN)C(=O)N[C@@H](CCCCN)C(=O)N[C@@H](CCCNC(=N)N)C(=O)N[C@H](C(N)=O)[C@@H](C)O	11 nM
CC(=O)N[C@@H](CCCNC(=N)N)C(=O)N[C@@H](Cc1c[nH]cn1)C(=O)N[C@@H](CCCNC(=N)N)C(=O)N[C@@H](CCCNC(=N)N)C(=O)N[C@@H](CCCNC(=N)N)C(=O)N[C@@H](CCCCN)C(=O)N[C@@H](CCCCN)C(=O)N[C@@H](CCCNC(=N)N)C(=O)N[C@H](C(N)=O)[C@@H](C)O	21 nM
CC(=O)N[C@@H](CCCNC(=N)N)C(=O)N[C@@H](Cc1ccc(O)cc1)C(=O)N[C@@H](CCCNC(=N)N)C(=O)N[C@@H](CCCNC(=N)N)C(=O)N[C@@H](CCCNC(=N)N)C(=O)N[C@@H](CCCCN)C(=O)N[C@@H](CCCCN)C(=O)N[C@@H](CCCNC(=N)N)C(=O)N[C@H](C(N)=O)[C@@H](C)O	24 nM
CC(=O)N[C@@H](CCCNC(=N)N)C(=O)N[C@@H](C)C(=O)N[C@@H](CCCNC(=N)N)C(=O)N[C@@H](Cc1ccc(O)cc1)C(=O)N[C@@H](CCCNC(=N)N)C(=O)N[C@@H](CCCCN)C(=O)N[C@@H](CCCCN)C(=O)N[C@@H](CCCNC(=N)N)C(=O)N[C@H](C(N)=O)[C@@H](C)O	35 nM
